High-throughput results as filed in PubChem BioAssay.
EBNA-1 inh = EBNA-1 DNA-binding inhibitors, primary screen, biochemical, fluorescence polarization; inhibition, % at 14.8 µM; actives 0.34% (n = 300,000); AID 1950, 2009; in the data active = inhibition above about 28%
ZTA counter = ZTA (EBV) inhibition in EBNA-1 counter-screen. ZTA-DNA binding, fluorescence polarization. inhibition, % at 11 µM. actives 0.15% (n = 320,000); in the data active = inhibition above about 33%
GSTO1 counter = inhibitors of recombinant GSTO1, primary screen, counter-screen for RBBP9 inhibitor project, biochemical, fluorescence polarization. AID 1974, 2009. activity-based probe fluorescence polarization. actives 1.1% (n = 300,000). inhibition, % at 5.96 µM. Glutathione S-transferase omega-1 (Homo sapiens), P78417;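 active = inhibition above the campaign mean inhibition plus 3 SD, cut at about 35% in these data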;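 also: 0% = GSTO1-1 with DMSO and 100% = wells lacking GSTO1-1 enzyme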
Apaf1 inhib = inhibitors of human Apaf-1 apoptosome, primary screen, biochemical, DEVD-Rh110 fluorescence, uHTS | AID 489030, 2010 | inhibition, % at 20 µM | Apoptotic protease-activating factor 1 (Homo sapiens), O14727 | reconstituted apoptosome caspase-3 activity | actives 0.71% (n = 330,000); active = inhibition of at least 40% at 20 µM;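 also: plate controls were DMSO wells for no effect and DEVD-CHO caspase inhibitor wells for full effect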
Target sequence (O14727 whole entry, looked up): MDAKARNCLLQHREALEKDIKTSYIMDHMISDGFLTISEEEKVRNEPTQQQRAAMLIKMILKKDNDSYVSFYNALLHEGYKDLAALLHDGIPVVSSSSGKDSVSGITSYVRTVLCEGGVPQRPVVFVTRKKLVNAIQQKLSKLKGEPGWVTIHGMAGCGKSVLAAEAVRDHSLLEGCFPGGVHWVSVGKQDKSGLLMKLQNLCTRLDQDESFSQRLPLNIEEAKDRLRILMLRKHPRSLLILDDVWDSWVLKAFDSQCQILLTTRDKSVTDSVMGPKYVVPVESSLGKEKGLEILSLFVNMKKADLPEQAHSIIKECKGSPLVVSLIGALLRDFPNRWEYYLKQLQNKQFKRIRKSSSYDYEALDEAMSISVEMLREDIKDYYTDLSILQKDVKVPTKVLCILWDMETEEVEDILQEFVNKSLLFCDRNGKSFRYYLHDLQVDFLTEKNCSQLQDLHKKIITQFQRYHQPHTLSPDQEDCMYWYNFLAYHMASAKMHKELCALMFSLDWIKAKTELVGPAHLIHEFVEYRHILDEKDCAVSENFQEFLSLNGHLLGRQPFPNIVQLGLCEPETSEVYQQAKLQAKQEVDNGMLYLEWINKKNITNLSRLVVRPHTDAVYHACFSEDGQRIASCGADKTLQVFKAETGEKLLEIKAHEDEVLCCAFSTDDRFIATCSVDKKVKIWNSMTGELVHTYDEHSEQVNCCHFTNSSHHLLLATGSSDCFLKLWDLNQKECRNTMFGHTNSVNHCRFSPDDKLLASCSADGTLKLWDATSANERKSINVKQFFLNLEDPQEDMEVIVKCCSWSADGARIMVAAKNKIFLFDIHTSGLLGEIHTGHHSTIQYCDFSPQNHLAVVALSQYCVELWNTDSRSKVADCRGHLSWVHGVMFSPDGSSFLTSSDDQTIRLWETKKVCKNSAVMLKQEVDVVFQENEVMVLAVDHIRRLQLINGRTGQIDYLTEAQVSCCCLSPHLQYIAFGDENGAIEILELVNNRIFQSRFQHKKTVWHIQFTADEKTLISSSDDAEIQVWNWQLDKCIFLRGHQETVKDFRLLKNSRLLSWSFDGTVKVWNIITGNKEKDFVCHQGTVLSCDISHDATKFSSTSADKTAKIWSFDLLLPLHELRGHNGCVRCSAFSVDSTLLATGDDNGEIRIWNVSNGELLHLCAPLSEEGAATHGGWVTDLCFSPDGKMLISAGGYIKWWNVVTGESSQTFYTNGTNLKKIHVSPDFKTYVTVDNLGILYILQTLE
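System: Apoptosome proteins | Medium: Hepes pH 7.5 with detergent and BSA | Also added: Cytochrome c trigger plus (Z-DEVD)2-Rh110 caspase-3 substrate | Incubation: 30 min compound preincubation, 50 min activation, room temperature | Detection: Rhodamine 110 fluorescence at Ex 480/Em 540 nm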
proCasp3 act = activators of human procaspase-3 D3A mutant, primary screen, biochemical, absorbance, PC-3 D3A mutant, single concentration | actives 0.11% (n = 330,000) | activation, % at 8.5 µM | recombinant procaspase-3 D3A, Ac-DEVD-pNA absorbance 405 nm;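 active = activation above the mean of all tested compounds plus 3 SD, cut at about 21% in these data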;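 also: 0% = DMSO alone and 100% = DMSO wells spiked with extra 5 µM PC-3 D3A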
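Test system: Procaspase-3 D3A mutant, all three cleavage aspartates alanine | Dosing: Single dose, 8.5 µM nominal compound, 0.8% DMSO | Schedule: 1 h preincubation, 2 h reaction | Technique: 405 nm absorbance of p-nitroaniline, reads at 0 and 120 min | Repeats: One well per compound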
procasp7 counter = procaspase-7 activators, primary screen, counter-screen for procaspase-3 activator project, biochemical, absorbance, HTS, human; actives 0.093% (n = 330,000); AID 463210, 2010; activation, % at 8.5 µM; recombinant procaspase-7, Ac-DEVD-pNA absorbance 405 nm; D23A/D198A/D206A triple mutant, cannot self-cleave; scale: DMSO 0, 5 µM enzyme 100;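 active = percent activation above the screen-wide mean plus 3 SD, cut at about 25% in these data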
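Assay system: Uncleavable procaspase-7 mutant enzyme / Input: 2 µM procaspase-7 mutant as dispensed / Dosing: single nominal 8.5 µM compound dose, 0.8% DMSO final / Timing: 1 h enzyme–compound preincubation and 2 h substrate reaction, both 25 °C / Detection: p-Nitroaniline absorbance at 405 nm, read at 0 and 120 min / Replication: singlicate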
Active calls of the source: *; . = no result shown. The list is not random: actives were taken first. Their share in the collection is about 1.8%.

SMILES	EBNA-1 inh	ZTA counter	GSTO1 counter	Apaf1 inhib	proCasp3 act	procasp7 counter
Cc1ccc(O)c(N)c1	.	-1	.	1	-4	-18
CC(=O)C1=C(C)NC(SCC(=O)c2ccc(-c3ccccc3)cc2)=C(C#N)C1c1cccnc1 (configuration not stated)	36*	4	7	1	-10	-19
Cc1c(NC(=O)CSc2nncn2-c2ccccc2)c(=O)n(-c2ccccc2)n1C	-9	4	-1	-7	-1	0
CSc1nnc(-c2ccco2)c(-c2ccco2)n1	10	2	36*	20	-27	-22
CCCc1cc(NC(=O)COC(=O)c2ccc(O)cc2O)n(-c2ccccc2)n1	.	.	.	-4	-6	-7
CC(=O)c1cccc(N2Cc3ccccc3C2=NC(=O)CCl)c1	2	-6	78*	-12	-1	-6
O=C(NC1CCCC1)C(c1ccc(F)cc1)N(Cc1ccccc1Cl)C(=O)CCl (configuration not stated)	-7	-2	72*	0	-5	-9
Cc1ccc(S(=O)(=O)N2CCC(C(=O)C3C(=O)CC(C)(C)CC3=O)CC2)cc1	-11	-1	-1	1	-2	-6
COc1cc(C(=O)NNC(=O)/C=C/c2ccccc2)cc(OC)c1OC	.	.	.	5	8	-2
Cc1cc(C)n(CC(=O)Nc2ccc(N3CCOCC3)c(Cl)c2)c(=O)c1C#N	-4	16	8	-2	6	-3
CCCCn1c(/C=N/Nc2nc3ccccc3[nH]2)nc2ccccc21	-13	-9	-9	7	25*	2
O=C(CNC(=O)c1cc(Cl)nc2ccccc12)Nc1ccccc1Br	.	11	.	-14	-7	-13
O=C(CCl)Nc1ccccc1C(=O)NCc1ccccc1	10	0	86*	-5	1	2
COc1ccc(CCNC(=S)N2CCN(S(=O)(=O)c3cccc(F)c3)CC2)cc1	6	-9	-3	6	-4	-5
O=C(CN1C(=O)NC(CCc2ccccc2)C1=O)Nc1cccc(Br)c1 (configuration not stated)	.	.	.	7	10	-3
CN(CCCN1c2ccccc2CCc2ccccc21)CC(=O)c1ccc(Cl)cc1	-4	18	3	44*	3	-3
CC(C)c1ccc(NS(=O)(=O)c2ccc(-n3cccn3)cc2)cc1	-4	-8	35*	22	3	3
Cc1ccc(C)c(OCCC(=O)OCC(=O)NNC(=O)c2ccccc2)c1	.	6	.	0	9	-5
N#CCc1cnc2ccccc2n1	3	-4	36*	.	-9	-5
Nc1ccc(N2CCCCCC2)cc1	93*	165*	78*	93*	-8	3
Cc1ccc(NC(=O)CCN2C(=O)c3cccc4cccc(c34)C2=O)cc1	-16	-10	6	1	9	-1
CC(=O)Nc1ccc(S(=O)(=O)N(C)CC(=O)NNc2c(F)c(F)cc(F)c2F)cc1	.	.	.	4	7	-5
Cc1ccc2oc(-c3ccc(C)c(NC(=S)NC(=O)c4cccs4)c3)nc2c1	29*	-12	1	29	3	1
Cc1n[nH]c(C)c1S(=O)(=O)N1CCc2ccccc2C1	-2	-9	-10	3	0	-10
C[C@H](CO)N1C[C@H](C)[C@@H](CN(C)S(=O)(=O)c2ccc(F)cc2)Oc2ccc(NC(=O)CCN3CCOCC3)cc2C1=O	.	.	.	19	2	-11
SMILES	EBNA-1 inh	ZTA counter	GSTO1 counter	Apaf1 inhib	proCasp3 act	procasp7 counter
CCc1ccccc1NC(=O)c1ccc([N+](=O)[O-])s1	-6	5	41*	-3	3	7
CS(=O)(=O)Nc1ccc(N2CCN(c3ccc(C(F)(F)F)cn3)CC2)nc1	-11	-19	-2	7	4	-7
COn1c(-c2ccc(Cl)cc2)nc2ncccc21	-1	-7	0	2	6	-4
CSCCC(NC(=O)c1ccccc1Cl)C(=O)N1CCCCC1 (configuration not stated)	.	-8	.	16	4	-7
CCC(CO)Oc1cc(NCc2ccc(F)cc2)c2ncn(C(C)C)c2c1 (configuration not stated)	.	.	.	43*	-3	4
C[C@@H]1COC(=O)[C@H](Cc2ccc(F)cc2)C/C=C\C[C@@H](CC(=O)NCCO)C(=O)N1	.	.	.	2	4	-2
CC1CCC/C(=C\Nc2ccc(O)cc2)C1=O (configuration not stated)	-2	8	37*	34	-13	-6
COc1cccc(CNC(=O)CCCN2C(=O)C(c3ccccc3)Oc3cccnc32)c1OC (configuration not stated)	-4	-6	-3	4	-2	-11
Cc1cc(/C=C2\SC(=S)NC2=O)c(C)n1C	6	-2	46*	-14	1	-5
COc1cc2ccccc2cc1C(=O)Nc1sc2c(c1C(N)=O)CCN(C(C)C)C2	-3	-23	0	51*	2	-10
Oc1cc(-n2cccn2)c(O)cc1-n1cccn1	-14	5	70*	.	-25	-25
CNC[C@H](CC1CCCCC1)NC[C@H](Cc1ccccc1)NCCC12CC3CC(CC(C3)C1)C2	9	8	-5	74*	-6	-13
CC(=O)c1ccc2noc(-c3ccccc3)c2c1	-9	1	6	-3	8	0
CC(=O)C1=C(c2ccccc2)NC(=S)NC1c1cc(Cl)c(OC(C)C)c(Cl)c1 (configuration not stated)	4	8	-10	31	-12	-5
Cc1ccc(NC(=O)/C(=C\c2ccc([N+](=O)[O-])cc2)NC(=O)c2ccccc2)cc1	-6	6	-6	12	10	3
CC(C)Cc1nnc(NC(=O)CSc2nc(O)c(-c3ccccc3)c(=O)[nH]2)s1	-10	3	71*	13	-4	0
COc1ccc(OC)c(NC(=O)c2cc(S(=O)(=O)NCc3ccco3)ccc2F)c1	5	5	36*	-8	-3	-6
